Source: ChEMBL document CHEMBL1140964, “1,8-Naphthyridines VII. New substituted 5-amino[1,2,4]triazolo[4,3-a][1,8]naphthyridine-6-carboxamides and their isosteric analogues, exhibiting notable anti-inflammatory and/or analgesic activities, but no acute gastrolesivity” (Eur J Med Chem, 2008)

Key:
Mus musculus [1] = experiment: Antinociceptive activity in Swiss mouse assessed as inhibition of acetic acid-induced writhing response at 100 mg/kg, po dose administered 1 hr before acetic acid challenge measured for 30 mins; format: functional
How it was run: (§1)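 Swiss mice (25–35 g, either sex), fasted overnight, received compound orally in 0.5% methylcellulose or vehicle, with 8–10 per group. Testing started at 100 mg/kg with successive twofold dose reductions. Writhes were counted for 30 min after acetic acid injection. Percent inhibition of the writhing response was calculated versus vehicle controls (Student's t-test).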

Rattus norvegicus [2] = experiment: Antiinflammatory activity against carrageenan-induced paw edema in Wistar rat at 100 mg/kg, po dose administered 1 hr before carrageenan challenge assessed after 3 hrs; format: functional
How it was run: (§2)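 Wistar rats (250–300 g, either sex), fasted overnight, dosed by oral gavage with the compound suspended in 0.5% methylcellulose. Controls received vehicle alone, with 8–10 animals per group. Dosing started at 100 mg/kg and was halved stepwise. Carrageenan (1%, 0.1 mL) was injected subplantar 1 h post-dose. Paw volume was measured by plethysmometer immediately and at 3 h, and % inhibition of swelling was calculated versus controls (Student's t-test).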

Rattus norvegicus [3] = experiment: Antiinflammatory activity against carrageenan-induced paw edema in Wistar rat at 200 mg/kg, po dose administered 1 hr before carrageenan challenge assessed after 3 hrs; format: functional
Rattus norvegicus [4] = experiment: Antiinflammatory activity against carrageenan-induced paw edema in Wistar rat at 50 mg/kg, po dose administered 1 hr before carrageenan challenge assessed after 3 hrs; format: functional; how it was run: as §2
Rattus norvegicus [5] = experiment: Antiinflammatory activity against carrageenan-induced paw edema in Wistar rat at 25 mg/kg, po dose administered 1 hr before carrageenan challenge assessed after 3 hrs; format: functional; how it was run: as §2
Mus musculus [6] = experiment: Antinociceptive activity in Swiss mouse assessed as inhibition of acetic acid-induced writhing response at 200 mg/kg, po dose administered 1 hr before acetic acid challenge measured for 30 mins; format: functional
Mus musculus [7] = experiment: Antinociceptive activity in Swiss mouse assessed as inhibition of acetic acid-induced writhing response at 50 mg/kg, po dose administered 1 hr before acetic acid challenge measured for 30 mins; format: functional; how it was run: as §1
Rattus norvegicus [8] = experiment: Antiinflammatory activity against carrageenan-induced paw edema in Wistar rat at 6.25 mg/kg, po dose administered 1 hr before carrageenan challenge assessed after 3 hrs; format: functional; how it was run: as §2
Rattus norvegicus [9] = experiment: Antiinflammatory activity against carrageenan-induced paw edema in Wistar rat at 12.5 mg/kg, po dose administered 1 hr before carrageenan challenge assessed after 3 hrs; format: functional; how it was run: as §2
Rattus norvegicus [10] = experiment: Acute gastrolesivity in Wistar rat assessed as appearance of gastric lesions at 200 mg/kg, po after 5 hrs; format: toxicity, organism-based, Stomach; design: dose 200 mg/kg, route oral; conditions: in vivo
How it was run: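 Wistar rats (250–300 g, either sex), fasted overnight, given the compound orally at 200 mg kg-1 as a suspension in 0.5% methylcellulose by gavage (1 mL/100 g); 8 rats per compound. Stomachs were fixed in 2% formalin, opened along the greater curvature, and examined under a stereomicroscope by a blinded observer. The result is the number of rats with gastric damage over the number treated.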

Mus musculus [11] = experiment: Sedative activity in Swiss mouse assessed as inhibition of spontaneous locomotor activity at 100 mg/kg, po dose measured for every 5 mins during 60 to 90 mins; format: organism-based; design: dose 100 mg/kg, route oral
How it was run: (§3)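 Fasted Swiss mice (25–35 g, either sex) were given compound orally in 0.5% methylcellulose or vehicle. Each mouse was placed alone in a photobeam-type activity cage, with counts recorded every 5 min for 90 min. Pulses from the final 30 min were scored, with testing run 9:00–13:00. Percent inhibition was calculated versus controls (Student's t-test).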

Rattus norvegicus [12] = experiment: Antiinflammatory activity against carrageenan-induced paw edema in Wistar rat at 3.12 mg/kg, po dose administered 1 hr before carrageenan challenge assessed after 3 hrs; format: functional
Mus musculus [13] = experiment: Antinociceptive activity in Swiss mouse assessed as inhibition of acetic acid-induced writhing response at 25 mg/kg, po dose administered 1 hr before acetic acid challenge measured for 30 mins; format: functional; how it was run: as §1
Mus musculus [14] = experiment: Antinociceptive activity in Swiss mouse assessed as inhibition of acetic acid-induced writhing response at 12.5 mg/kg, po dose administered 1 hr before acetic acid challenge measured for 30 mins; format: functional; how it was run: as §1
Mus musculus [15] = experiment: Sedative activity in Swiss mouse assessed as inhibition on spontaneous locomotor activity at 25 mg/kg, po measured for every 5 mins during 60 to 90 mins; format: functional, organism-based; design: dose 25 mg/kg, route oral; how it was run: as §3
Mus musculus [16] = experiment: Sedative activity in Swiss mouse assessed as inhibition on spontaneous locomotor activity at 6.25 mg/kg, po measured for every 5 mins during 60 to 90 mins; format: ADME, organism-based; design: dose 6.25 mg/kg, route oral; how it was run: as §3
Mus musculus [17] = experiment: Antinociceptive activity in Swiss mouse assessed as inhibition of acetic acid-induced writhing response at 6.25 mg/kg, po dose administered 1 hr before acetic acid challenge measured for 30 mins; format: functional; how it was run: as §1
Mus musculus [18] = experiment: Sedative activity in Swiss mouse assessed as inhibition on spontaneous locomotor activity at 12.5 mg/kg, po dose measured for every 5 mins during 60 to 90 mins; format: ADME, organism-based; design: dose 12.5 mg/kg, route oral; how it was run: as §3
Mus musculus [19] = experiment: Antinociceptive activity in Swiss mouse assessed as inhibition of acetic acid-induced writhing response at 3.12 mg/kg, po dose administered 1 hr before acetic acid challenge measured for 30 mins; format: functional

SMILES | inhibition in vivo at 100 mg/kg (Mus musculus [1]) [%] | inhibition in vivo at 100 mg/kg (Rattus norvegicus [2]) [%] | inhibition in vivo at 50 mg/kg (Rattus norvegicus [4]) [%] | inhibition in vivo at 50 mg/kg (Mus musculus [7]) [%] | inhibition at 100 mg/kg (Mus musculus [11]) [%] | inhibition in vivo at 25 mg/kg (Mus musculus [13]) [%] | other results
CC(C)c1nnc2c(C(=O)N3CCCC3)c(N3CCN(C)CC3)c3cccnc3n12 | 100 | 0 |  |  |  |  | 
CCNc1c(C(=O)N(CC)CC)c2nnc(C(C)C)n2c2ncccc12 | 100 | 63 | 63 | 20 | 13 |  | inhibition in vivo at 200 mg/kg (Rattus norvegicus [3]): 65%; inhibition in vivo at 25 mg/kg (Rattus norvegicus [5]): 61%; inhibition in vivo at 200 mg/kg (Mus musculus [6]): 100%; inhibition in vivo at 6.25 mg/kg (Rattus norvegicus [8]): 33%; inhibition in vivo at 12.5 mg/kg (Rattus norvegicus [9]): 35%; Activity (Rattus norvegicus [10]): Non-toxic; inhibition in vivo at 3.12 mg/kg (Rattus norvegicus [12]): 9%
CCN(CC)C(=O)c1c(NCC(C)C)c2ccccc2n2c(C(C)C)nnc12 | 88 | 0 |  | 29 | 14 |  | 
CCN(CC)C(=O)c1c(OC2CCN(C)CC2)c2cccnc2n2cnnc12 | 45 | 0 |  | 20 | 55 |  | 
CCN(CC)C(=O)c1c(N2CCN(C)CC2)c2ccccc2n2cnnc12 | 55 | 0 |  | 58 | 0 | 28 | 
CCN(CC)C(=O)c1c(NCC(C)C)c2cccnc2n2c(C(C)C)nnc12 | 100 | 70 | 66 | 33 | 15 |  | inhibition in vivo at 200 mg/kg (Rattus norvegicus [3]): 74%; inhibition in vivo at 25 mg/kg (Rattus norvegicus [5]): 61%; inhibition in vivo at 200 mg/kg (Mus musculus [6]): 100%; inhibition in vivo at 6.25 mg/kg (Rattus norvegicus [8]): 27%; inhibition in vivo at 12.5 mg/kg (Rattus norvegicus [9]): 50%; Activity (Rattus norvegicus [10]): Non-toxic; inhibition in vivo at 3.12 mg/kg (Rattus norvegicus [12]): 18%
CCN(CC)C(=O)c1c(N2CCN(C)CC2)c2cccnc2n2c(-c3ccccc3)nnc12 | 100 | 0 |  | 62 | 72 | 15 | 
CCN(CC)C(=O)c1c(NN2CCN(C)CC2)c2cccnc2n2c(C(C)C)nnc12 | 17 | 0 |  |  |  |  | 
CCN(CC)C(=O)c1c(OC2CCN(C)CC2)c2cccnc2n2c(C(C)C)nnc12 | 87 | 18 |  | 35 | 65 |  | 
CCN(CC)C(=O)c1c(OC(C)C)c2cccnc2n2c(C(C)C)nnc12 | 11 | 24 | 0 |  |  |  | 
CCOC(=O)N1CCN(c2c(C(=O)N(CC)CC)c3nnc(C(C)C)n3c3ncccc23)CC1 | 100 | 0 |  | 75 | 83 | 53 | inhibition in vivo at 12.5 mg/kg (Mus musculus [14]): 29%; inhibition at 25 mg/kg (Mus musculus [15]): 96%
CCN(CC)C(=O)c1c(N2CCN(C)CC2)c2cccnc2n2cnnc12 | 14 | 0 |  |  |  |  | 
CCNC(=O)c1c(N2CCN(C)CC2)c2cccnc2n2c(C(C)C)nnc12 | 79 | 0 |  | 24 | 80 |  | 
CCNc1c(C(=O)N(CC)CC)c2nnc(C(C)C)n2c2ccccc12 | 91 | 42 | 43 | 43 | 39 | 12 | inhibition in vivo at 25 mg/kg (Rattus norvegicus [5]): 24%; inhibition in vivo at 12.5 mg/kg (Rattus norvegicus [9]): 6%
CCN(CC)C(=O)c1c(NCC(OC)OC)c2cccnc2n2c(C(C)C)nnc12 | 47 | 0 |  | 8 | 0 |  | 
CCCCOc1c(C(=O)N(CC)CC)c2nnc(C(C)C)n2c2ncccc12 | 40 | 3 |  | 14 | 76 |  | 
CCOc1c(C(=O)N(CC)CC)c2nnc(C(C)C)n2c2ncccc12 | 22 | 10 |  |  |  |  | 
CCN(CC)C(=O)c1c(N2CCN(C)CC2)c2ccccc2n2c(C(C)C)nnc12 | 100 | 34 | 0 | 100 | 54 | 77 | inhibition in vivo at 12.5 mg/kg (Mus musculus [14]): 14%; inhibition at 25 mg/kg (Mus musculus [15]): 21%
CCc1nnc2c(C(=O)N(CC)CC)c(NCCC(C)C)c3cccnc3n12 | 98 | 41 | 41 | 75 | 95 | 15 | inhibition in vivo at 25 mg/kg (Rattus norvegicus [5]): 43%; inhibition in vivo at 6.25 mg/kg (Rattus norvegicus [8]): 0%; inhibition in vivo at 12.5 mg/kg (Rattus norvegicus [9]): 29%
CCN(CC)C(=O)c1c(OCC(C)C)c2cccnc2n2c(C(C)C)nnc12 | 26 | 0 |  |  |  |  | 
CCC(CC)Nc1c(C(=O)N(CC)CC)c2nnc(C(C)C)n2c2ncccc12 | 91 | 50 | 47 | 75 | 97 | 58 | inhibition in vivo at 25 mg/kg (Rattus norvegicus [5]): 47%; inhibition at 6.25 mg/kg (Mus musculus [16]): 81%; inhibition in vivo at 6.25 mg/kg (Mus musculus [17]): 36%; inhibition at 12.5 mg/kg (Mus musculus [18]): 92%; inhibition in vivo at 12.5 mg/kg (Mus musculus [14]): 49%; inhibition in vivo at 6.25 mg/kg (Rattus norvegicus [8]): 11%; inhibition in vivo at 3.12 mg/kg (Mus musculus [19]): 18%; inhibition in vivo at 12.5 mg/kg (Rattus norvegicus [9]): 45%; inhibition at 25 mg/kg (Mus musculus [15]): 70%
CC(C)CNc1c(C(=O)N2CCCC2)c2nnc(C(C)C)n2c2ncccc12 | 60 | 0 |  | 64 | 5 | 29 | 
CCN(CC)C(=O)c1c(N(C)CC)c2cccnc2n2c(C(C)C)nnc12 | 81 | 71 | 67 | 59 | 53 | 17 | inhibition in vivo at 25 mg/kg (Rattus norvegicus [5]): 65%; inhibition in vivo at 6.25 mg/kg (Rattus norvegicus [8]): 42%; inhibition in vivo at 12.5 mg/kg (Rattus norvegicus [9]): 51%; inhibition in vivo at 3.12 mg/kg (Rattus norvegicus [12]): 0%
CCN(CC)C(=O)c1c(NC(C)C)c2cccnc2n2c(C(C)C)nnc12 | 83 | 81 | 75 | 54 | 98 | 33 | inhibition in vivo at 25 mg/kg (Rattus norvegicus [5]): 75%; inhibition at 12.5 mg/kg (Mus musculus [18]): 0%; inhibition in vivo at 12.5 mg/kg (Mus musculus [14]): 0%; inhibition in vivo at 6.25 mg/kg (Rattus norvegicus [8]): 15%; inhibition in vivo at 12.5 mg/kg (Rattus norvegicus [9]): 68%; inhibition at 25 mg/kg (Mus musculus [15]): 26%
